Read-outs that look alike come from different tables or passages of the source.
Key:
Type in all cases: cell-based, Plasmodium falciparum
P. falciparum 3D7 [1] = conditions: 48 h; for effect on parasitaemia compared with the control: 2.5 nM compound alone
P. falciparum 3D7 [2] = conditions: 72 h; for IC50: asynchronous culture, 0.0019–2 µM, ± standard error of the mean; for reduction of P. falciparum parasitaemia by 50%: at the concentrations tested (0.0019–2 µM)
P. falciparum 3D7 [3] = assay: Competition of TCAMS compounds; conditions: for effect on the increase in parasitaemia promoted by melatonin: 2.5 nM compound with 100 nM melatonin; for effect on the increase in parasitaemia promoted by melatonin / effect on the increase in parasitaemia promoted by serotonin: 48 h; for effect on the increase in parasitaemia promoted by serotonin: 2.5 nM compound with 250 nM serotonin; for classification on the serotonin/melatonin pathway in the parasite: from effects in presence and absence of serotonin or melatonin
In short: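 Asynchronous P. falciparum 3D7 cultures (1% parasitaemia, 2% haematocrit) were given 2.5 nM test compound with or without 250 nM serotonin or 100 nM melatonin. Incubation was 48 h at 37 °C under mixed gas, with a DMSO solvent control. Cells were stained with SYBR Green-I (1:10,000) and MitoTracker Deep Red (50 nM) for 20 min at 37 °C, then parasitaemia was read by flow cytometry. Survival is relative to solvent; triplicate, 3 independent experiments.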

[4] = read-out: IC50 (nM) 3D7, Table 1
[5] = Plasmodium falciparum, 3D7, 72 h, read-out: IC50 (nM) 3D7, Table 1

Compound: COc1ccc2[nH]cc(CCNC(C)=O)c2c1 [Melatonin, melatonin, reference compound]
- increase of P. falciparum parasitaemia compared with the control (P. falciparum 3D7 [1]; 100 nM): 15.05%

Compound: NCCc1c[nH]c2ccc(O)cc12 [Serotonin, serotonin, reference compound]
- increase of P. falciparum parasitaemia compared with the control (P. falciparum 3D7 [1]; 250 nM): 11.86%

Compound: COc1ccc(CN2C(=S)N(Cc3ccccc3)C(=O)C2CC(=O)Nc2ccccc2)cc1OC (centres unmarked) [TCMDC-123874, COc1ccc(CN2C(CC(= O)Nc3ccccc3)C(= O)N(Cc3ccccc3)C2 = S)cc1OC]
- IC50 (P. falciparum 3D7 [2]; [4]): 759 ± 131 nM

Compound: Brc1ccc(Nc2nc(NCc3ccccc3)c3ccccc3n2)cc1 [TCMDC-124574, Brc1ccc(Nc2nc(NCc3ccccc3)c3ccccc3n2)cc1]
- IC50 (P. falciparum 3D7 [2]; [5]): 619 ± 213 nM

Compound: COc1ccc(C2CC(=O)C3=C(C2)NC(C)=C(C(=O)OC(C)C)C3c2cccc(O)c2)cc1OC (centres unmarked) [TCMDC-125636, COc1ccc(cc1OC)C1CC(= O)C2 = C(C1)NC(C) = C(C2c1cccc(O)c1)C(= O)OC(C)C]
- IC50 (P. falciparum 3D7 [2]; [4]): 80.2 ± 18.9 nM

Compound: CCCCCC(C)C(C)c1cc(O)c2c(c1)OC(C)(C)CC2(O)c1ccnn1C (centres unmarked) [TCMDC-131795, CCCCCC(C)C(C)c1cc(O)c2c(OC(C)(C)CC2(O)c2ccnn2C)c1]
- IC50 (P. falciparum 3D7 [2]; [5]): 909 ± 65.1 nM

Compound: O=C1CCCN1CCCNCc1ccc(-c2ccc(-c3nc4cc(C(F)(F)F)ccc4[nH]3)s2)cc1 [TCMDC-132764, OC(= O)C(F)(F)F.FC(F)(F)c1ccc2[nH]c(nc2c1)-c1ccc(s1)-c1ccc(CNCCCN2CCCC2 = O)cc1]
- IC50 (P. falciparum 3D7 [2]; [4]): 259 ± 49.4 nM

Compound: Fc1ccc2[nH]c(-c3cccc(-c4ccc(CN5CCN(c6ccncc6)CC5)cc4)c3)nc2c1 [TCMDC-132918, OC(= O)C(F)(F)F.Fc1ccc2[nH]c(nc2c1)-c1cccc(c1)-c1ccc(CN2CCN(CC2)c2ccncc2)cc1]
- IC50 (P. falciparum 3D7 [2]; [4]): 68.4 ± 6.93 nM

Compound: Cn1nccc1C(=O)NCCNCc1ccc(-c2ccc(-c3nc4cc(C(F)(F)F)ccc4[nH]3)s2)cc1 [TCMDC-133018, OC(= O)C(F)(F)F.Cn1nccc1C(= O)NCCNCc1ccc(cc1)-c1ccc(s1)-c1nc2cc(ccc2[nH]1)C(F)(F)F]
- IC50 (P. falciparum 3D7 [2]; [4]): 284 ± 125 nM

Compound: Clc1ccc2nccc(N3CCC(CN4CCC(c5c[nH]c6ccccc56)CC4)CC3)c2c1 [TCMDC-134281, OC(= O)C(F)(F)F.Clc1ccc2nccc(N3CCC(CN4CCC(CC4)c4c[nH]c5ccccc45)CC3)c2c1]
- IC50 (P. falciparum 3D7 [2]; [4]): 72.9 ± 10 nM

Compound: COc1ccc(NC(=O)[C@H](CC(C)C)Nc2cc(C)nc(NCCc3ccccc3)n2)cc1 [TCMDC-134778, OC(= O)C(F)(F)F.COc1ccc(NC(= O)[C@H](CC(C)C)Nc2cc(C)nc(NCCc3ccccc3)n2)cc1]
- IC50 (P. falciparum 3D7 [2]; [4]): 497 ± 99.5 nM

Compound: COc1cc2nc(NCCc3ccccc3)nc(NCCCc3ccccc3)c2cc1OC [TCMDC-135301, COc1cc2nc(NCCc3ccccc3)nc(NCCCc3ccccc3)c2cc1OC]
- IC50 (P. falciparum 3D7 [2]; [5]): 434 ± 81.2 nM
- effect on parasitaemia compared with the control (P. falciparum 3D7 [1]): induced a significant increase in parasitaemia
- increase in parasitaemia (P. falciparum 3D7 [1]; 2.5 nM): 9.69%
- effect on the increase in parasitaemia promoted by melatonin (P. falciparum 3D7 [3]): able to inhibit the increase in parasitaemia partially
- effect on the increase in parasitaemia promoted by serotonin (P. falciparum 3D7 [3]): unable to prevent the effect of the neurotransmitter on P. falciparum parasitaemia

Compound: O=C(c1ccc(F)cc1)N1CCOC(CCN2CCC(c3ccccc3)CC2)(c2ccc(Cl)c(Cl)c2)C1 (centres unmarked) [TCMDC-135334, Fc1ccc(cc1)C(= O)N1CCOC(CCN2CCC(CC2)c2ccccc2)(C1)c1ccc(Cl)c(Cl)c1]
- reduction of P. falciparum parasitaemia by 50% (P. falciparum 3D7 [2]): could not reduce P. falciparum parasitaemia by 50%

Compound: COc1cc(NC(=O)N2CCOC(CCN3CCC4(CCc5ccccc54)CC3)(c3ccc(Cl)c(Cl)c3)C2)cc(OC)c1 (centres unmarked) [TCMDC-135338, COc1cc(NC(= O)N2CCOC(CCN3CCC4(CCc5ccccc45)CC3)(C2)c2ccc(Cl)c(Cl)c2)cc(OC)c1]
- IC50 (P. falciparum 3D7 [2]; [4]): 442 ± 78.8 nM

Compound: CCOc1ccc(C(=O)N2CCOC(CCN3CCC(c4ccccc4)CC3)(c3ccc(Cl)c(Cl)c3)C2)cc1 (centres unmarked) [TCMDC-135344, CCOc1ccc(cc1)C(= O)N1CCOC(CCN2CCC(CC2)c2ccccc2)(C1)c1ccc(Cl)c(Cl)c1]
- IC50 (P. falciparum 3D7 [2]; [4]): 462 ± 185 nM

Compound: COc1cc(NC(=O)N2CCOC(CCN3CCC4(CCc5ccccc54)CC3)(c3ccc(Cl)c(Cl)c3)C2)cc(OC)c1OC (centres unmarked) [TCMDC-135346, COc1cc(NC(= O)N2CCOC(CCN3CCC4(CCc5ccccc45)CC3)(C2)c2ccc(Cl)c(Cl)c2)cc(OC)c1OC]
- IC50 (P. falciparum 3D7 [2]; [4]): 75.5 ± 18.2 nM

Compound: COc1cc2nc(NCCc3ccccc3)nc(N(C)Cc3ccccc3)c2cc1OC [TCMDC-135385, COc1cc2nc(NCCc3ccccc3)nc(N(C)Cc3ccccc3)c2cc1OC]
- IC50 (P. falciparum 3D7 [2]; [5]): 1210 ± 315 nM
- effect on parasitaemia compared with the control (P. falciparum 3D7 [1]): induced a significant increase in parasitaemia
- effect on the increase in parasitaemia promoted by melatonin (P. falciparum 3D7 [3]): unable to block their effects on the erythrocyte cycle
- effect on the increase in parasitaemia promoted by serotonin (P. falciparum 3D7 [3]): unable to prevent the effect of the neurotransmitter on P. falciparum parasitaemia

Compound: COc1cc2nc(NCCc3ccccc3)nc(NCc3cc(C)no3)c2cc1OC [TCMDC-135435, COc1cc2nc(NCCc3ccccc3)nc(NCc3cc(C)no3)c2cc1OC]
- IC50 (P. falciparum 3D7 [2]; [5]): 734 ± 162 nM
- effect on parasitaemia compared with the control (P. falciparum 3D7 [1]): did not significantly affect parasitaemia compared with the control
- effect on the increase in parasitaemia promoted by melatonin (P. falciparum 3D7 [3]): able to inhibit the increase in parasitaemia partially
- effect on the increase in parasitaemia promoted by serotonin (P. falciparum 3D7 [3]): unable to prevent the effect of the neurotransmitter on P. falciparum parasitaemia

Compound: COc1cc2nc(NCCc3ccccc3)nc(NCc3cnn(C)c3C)c2cc1OC [TCMDC-135459, COc1cc2nc(NCCc3ccccc3)nc(NCc3cnn(C)c3C)c2cc1OC]
- IC50 (P. falciparum 3D7 [2]; [5]): 287 ± 24.2 nM
- effect on parasitaemia compared with the control (P. falciparum 3D7 [1]): induced a significant increase in parasitaemia
- effect on the increase in parasitaemia promoted by melatonin (P. falciparum 3D7 [3]): unable to block their effects on the erythrocyte cycle
- effect on the increase in parasitaemia promoted by serotonin (P. falciparum 3D7 [3]): unable to prevent the effect of the neurotransmitter on P. falciparum parasitaemia

Compound: COc1ccc2ncc(F)c([C@H](O)CN3CCC(NCc4ccc5c(c4)NC(=O)CO5)CC3)c2c1 [TCMDC-135829, Cl.COc1ccc2ncc(F)c([C@H](O)CN3CCC(CC3)NCc3ccc4OCC(= O)Nc4c3)c2c1]
- IC50 (P. falciparum 3D7 [2]; [4]): 336 ± 176 nM

Compound: Cc1cc(NC(=O)NCCN2CCC(NC(=O)c3ccc(Cl)cc3)CC2)c2ccccc2n1 [TCMDC-136171, Cc1cc(NC(= O)NCCN2CCC(CC2)NC(= O)c2ccc(Cl)cc2)c2ccccc2n1]
- IC50 (P. falciparum 3D7 [2]; [4]): 110 ± 46.2 nM

Compound: CCN(CCNc1nc(NCCc2cnc[nH]2)nc(N(CCC#N)Cc2ccccc2)n1)c1cccc(C)c1 [TCMDC-139258, CCN(CCNc1nc(NCCc2cnc[nH]2)nc(n1)N(CCC#N)Cc1ccccc1)c1cccc(C)c1]
- IC50 (P. falciparum 3D7 [2]; [5]): 216 ± 15.4 nM

Compound: COc1cc(C)nc2ccc(NC(=O)c3ccc(C(=O)Nc4ccc5nc(C)cc(OC)c5c4)cc3)cc12 [TCMDC-139502, COc1cc(C)nc2ccc(NC(= O)c3ccc(cc3)C(= O)Nc3ccc4nc(C)cc(OC)c4c3)cc12]
- IC50 (P. falciparum 3D7 [2]; [4]): 98.2 ± 25.1 nM

Compound: O=C(/C=C/c1ccc(Cl)c(Cl)c1)Nc1cccc(CN2CCC(c3c[nH]c4ccc(O)cc34)CC2)c1 [TCMDC-139634, Oc1ccc2[nH]cc(C3CCN(Cc4cccc(NC(= O)\C = C\c5ccc(Cl)c(Cl)c5)c4)CC3)c2c1]
- IC50 (P. falciparum 3D7 [2]; [4]): 346 ± 47.5 nM
- effect on parasitaemia compared with the control (P. falciparum 3D7 [1]): induced a significant increase in parasitaemia
- effect on the increase in parasitaemia promoted by melatonin (P. falciparum 3D7 [3]): could inhibit the increase in parasitaemia promoted by melatonin thoroughly
- effect on the increase in parasitaemia promoted by serotonin (P. falciparum 3D7 [3]): able to inhibit the increase in parasitaemia
- classification on the serotonin/melatonin pathway in the parasite (P. falciparum 3D7 [3]): potential partial agonists of this pathway in the parasite

Compound: O=C(/C=C/c1ccc(Cl)c(Cl)c1)N1CCC(CN2CCC(c3c[nH]c4ccc(O)cc34)CC2)CC1 [TCMDC-139786, Oc1ccc2[nH]cc(C3CCN(CC4CCN(CC4)C(= O)\C = C\c4ccc(Cl)c(Cl)c4)CC3)c2c1]
- IC50 (P. falciparum 3D7 [2]; [4]): 138 ± 23.9 nM
- effect on parasitaemia compared with the control (P. falciparum 3D7 [1]): induced a significant increase in parasitaemia
- effect on the increase in parasitaemia promoted by melatonin (P. falciparum 3D7 [3]): could inhibit the increase in parasitaemia promoted by melatonin thoroughly
- effect on the increase in parasitaemia promoted by serotonin (P. falciparum 3D7 [3]): partially inhibited the increase in parasitaemia promoted by serotonin
- classification on the serotonin/melatonin pathway in the parasite (P. falciparum 3D7 [3]): potential partial agonists of this pathway in the parasite

Compound: CS(=O)(=O)Nc1ccc2[nH]cc(C3CCN(CC4CCN(C(=O)/C=C/c5ccc(Cl)c(Cl)c5)CC4)CC3)c2c1 [TCMDC-139813, CS(= O)(= O)Nc1ccc2[nH]cc(C3CCN(CC4CCN(CC4)C(= O)\C = C\c4ccc(Cl)c(Cl)c4)CC3)c2c1]
- IC50 (P. falciparum 3D7 [2]; [4]): 116 ± 49.1 nM
- effect on parasitaemia compared with the control (P. falciparum 3D7 [1]): did not significantly affect parasitaemia compared with the control
- effect on the increase in parasitaemia promoted by melatonin (P. falciparum 3D7 [3]): able to inhibit the increase in parasitaemia partially
- effect on the increase in parasitaemia promoted by serotonin (P. falciparum 3D7 [3]): partially inhibited the increase in parasitaemia promoted by serotonin

Compound: O=C(NC1CCC(CN2CCC(c3c[nH]c4ccccc34)CC2)CC1)c1cc(-c2ccc(F)cc2F)ccc1O (centres unmarked) [TCMDC-139894, Oc1ccc(cc1C(= O)NC1CCC(CN2CCC(CC2)c2c[nH]c3ccccc23)CC1)-c1ccc(F)cc1F]
- reduction of P. falciparum parasitaemia by 50% (P. falciparum 3D7 [2]): could not reduce P. falciparum parasitaemia by 50%

Compound: O=C(Nc1ccccc1)N(Cc1cccc(-c2cccc(CNCc3ccc4c(c3)OCO4)c2)c1)C1CCN(Cc2ccccc2)CC1 [TCMDC-140590, OC(= O)C(F)(F)F.O = C(Nc1ccccc1)N(Cc1cccc(c1)c1cccc(CNCc2ccc3OCOc3c2)c1)C1CCN(Cc2ccccc2)CC1]
- IC50 (P. falciparum 3D7 [2]; [4]): 285 ± 144 nM

Compound: CC[C@H](NC(=O)c1c(CC2CCN(CC(C)=O)CC2)c(-c2ccccc2)nc2ccccc12)c1ccccc1 [TCMDC-141946, CC[C@H](NC(= O)c1c(CC2CCN(CC(C) = O)CC2)c(nc2ccccc12)-c1ccccc1)c1ccccc1]
- IC50 (P. falciparum 3D7 [2]; [4]): 215 ± 27.9 nM
